Reference: ChEMBL document CHEMBL4732199, “Potent and orally bioavailable CDK8 inhibitors: Design, synthesis, structure-activity relationship analysis and biological evaluation” (Eur J Med Chem, 2021)
Calls of active or inactive are those of the source. The calls are words filed in the database; no cut-off is given here.

Tests used:
[1] = molecular target: Glycogen synthase kinase-3 beta (Homo sapiens, UniProt P49841); experiment: Inhibition of human GSKbeta H350L mutant (2 to 3nd residues) using YRRAAVPPSPSLSRHSSPHQS(p) EDEEE as substrate incubated for 40 mins in presence of [gamma-33P]-ATP by scintillation counting method
Procedure, shortened: (§1)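 Outsourced radioisotope (HotSpot) kinase assay run by a contract lab, with ATP at the kinase's Km(ATP). The IC50 was converted to an apparent Ki by the Cheng-Prusoff equation, Ki = IC50/(1+[ATP]/Km(ATP)), using the experimentally determined Km(ATP).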

[2] = molecular target: T1, Protein kinase C theta type (Homo sapiens, UniProt Q04759); experiment: Inhibition of human full length PKCtheta at 1 uM using histone H1 as substrate incubated for 40 mins in presence of [gamma-33P]-ATP by scintillation counting method relative to control
Procedure, shortened: (§2)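 Single-point screen of residual kinase activity (%) at 1 µM compound. Run as a contract radiometric [γ-33P]-ATP kinase assay, either the KinaseProfiler service or the HotSpot assay. ATP was set at the experimentally determined Km(ATP) of each kinase.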
Target sequence in this assay (Q04759 whole entry, looked up): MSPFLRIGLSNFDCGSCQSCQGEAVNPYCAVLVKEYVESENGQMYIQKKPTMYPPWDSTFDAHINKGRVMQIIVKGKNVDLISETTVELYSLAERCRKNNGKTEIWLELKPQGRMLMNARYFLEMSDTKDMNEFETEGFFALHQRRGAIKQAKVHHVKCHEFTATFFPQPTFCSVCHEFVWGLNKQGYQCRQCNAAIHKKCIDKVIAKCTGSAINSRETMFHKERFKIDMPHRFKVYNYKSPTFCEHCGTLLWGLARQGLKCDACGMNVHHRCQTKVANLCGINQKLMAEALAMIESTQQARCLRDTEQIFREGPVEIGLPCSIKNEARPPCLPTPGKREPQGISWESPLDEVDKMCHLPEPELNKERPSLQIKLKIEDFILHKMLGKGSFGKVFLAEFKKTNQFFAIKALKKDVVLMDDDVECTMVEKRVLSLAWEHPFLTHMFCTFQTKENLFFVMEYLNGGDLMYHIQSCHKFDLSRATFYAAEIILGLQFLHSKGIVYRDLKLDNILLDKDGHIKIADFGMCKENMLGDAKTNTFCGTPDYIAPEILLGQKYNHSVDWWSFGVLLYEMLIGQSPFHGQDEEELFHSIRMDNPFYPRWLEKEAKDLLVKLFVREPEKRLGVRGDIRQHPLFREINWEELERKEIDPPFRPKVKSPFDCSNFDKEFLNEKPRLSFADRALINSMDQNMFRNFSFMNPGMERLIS

MDA-MB-453 = experiment: Growth inhibition human MDA-MB-453 cells after 72 hrs by resazurin or MTT assay; type: functional
Procedure, shortened: (§3)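 Tumour cell lines kept in RPMI-1640, DMEM or MEM with 10% FBS at 37 °C, 5% CO2, mycoplasma-free. Exposure lasted 72 h. Viability was read by MTT for adherent solid-tumour lines and by resazurin for suspension leukaemia lines. GI50 came from nonlinear regression, given as mean ± standard deviation of at least two replicates unless stated otherwise.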

A2780 = experiment: Growth inhibition human A2780 cells after 72 hrs by resazurin or MTT assay; type: functional; procedure, shortened: as §3
MOLM-13 = experiment: Growth inhibition human MOLM-13 cells after 72 hrs by resazurin or MTT assay; type: functional; procedure, shortened: as §3
[3] = Inhibition of CYP4501A in human liver microsomes using ethoxyresorufin O-deethylation as substrate by LC-MS/MS analysis
[4] = molecular target: Glycogen synthase kinase-3 alpha (Homo sapiens, UniProt P49840); experiment: Inhibition of human GSKalpha S449A mutant (2 to 3nd residues) using YRRAAVPPSPSLSRHSSPHQS(p) EDEEE as substrate incubated for 40 mins in presence of [gamma-33P]-ATP by scintillation counting method; procedure, shortened: as §1
[5] = molecular target: Cyclin-dependent kinase 1/cyclin B1 (Homo sapiens) (UniProt P06493+P14635); experiment: Inhibition of CDK1/cyclin-B (unknown origin) at 1 uM relative to control; type: protein-complex assay
Procedure, shortened: (§4)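 Residual activity of each kinase with compound at 1 µM, measured in a contracted radioisotope-based kinase profiling assay and expressed as % kinase activity remaining.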

COLO 205 = experiment: Growth inhibition human COLO 205 cells after 72 hrs by resazurin or MTT assay; type: functional; procedure, shortened: as §3
MDA-MB-231 = experiment: Growth inhibition human MDA-MB-231 cells after 72 hrs by resazurin or MTT assay; type: functional; procedure, shortened: as §3
[6] = Growth inhibition human WI38 cells after 72 hrs by resazurin or MTT assay; type: cell-based; conditions: WI-38 cells
[7] = molecular target: T2, Cyclin-dependent kinase 5/CDK5 activator 1 (Homo sapiens) (UniProt Q00535+Q15078); experiment: Inhibition of CDK5/p35 (unknown origin) at 1 uM; type: protein-complex assay; procedure, shortened: as §4
[8] = molecular target: CDK9/cyclin T1 (Homo sapiens) (UniProt O60563+P50750); experiment: Inhibition of CDK9/Cyclin T1 (unknown origin) at 1 uM relative to control; type: protein-complex assay; procedure, shortened: as §4
MV4-11 = experiment: Growth inhibition of human MV4-11 cells after 72 hrs by resazurin staining based assay; type: functional
Procedure, shortened: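 MV4-11 leukaemia cells grown in medium with 10% FBS at 37 °C, 5% CO2. Growth was read by a 72-h resazurin viability assay. GI50 was obtained by nonlinear regression and reported as mean ± standard deviation of at least two replicates.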

[9] = molecular target: CDK17/Cyclin-Y (Homo sapiens) (UniProt Q00537+Q8ND76); experiment: Inhibition of CDK17/Cyclin Y (unknown origin) at 1 uM; type: protein-complex assay; procedure, shortened: as §4
U-937 = experiment: Growth inhibition human U-937 cells after 72 hrs by resazurin or MTT assay; type: functional; procedure, shortened: as §3
PANC-1 = experiment: Growth inhibition human PANC-1 cells after 72 hrs by resazurin or MTT assay; type: functional; procedure, shortened: as §3
[10] = molecular target: CDK7/Cyclin H/MNAT1 (Homo sapiens) (UniProt P51946+P50613+P51948); experiment: Inhibition of CDK7/cyclin H/MNAT1 (unknown origin) at 1 uM; type: protein-complex assay; procedure, shortened: as §4
T47D = experiment: Growth inhibition human T47D cells after 72 hrs by resazurin or MTT assay; type: functional; procedure, shortened: as §3
[11] = molecular target: Cyclin-Y/Cyclin-dependent kinase 16 (Homo sapiens) (UniProt Q00536+Q8ND76); experiment: Inhibition of CDK16/Cyclin Y (unknown origin) at 1 uM; type: protein-complex assay; procedure, shortened: as §4
CDK8/Cyclin C = CDK8/Cyclin C (Homo sapiens, UniProt P49336); experiment: Inhibition of CDK8/cyclin C (unknown origin) using RBER-IRStide as substrate incubated for 60 mins in presence of [gamma33P]ATP by scintillation counting method; type: protein-complex assay
[12] = molecular target: Cyclin-dependent kinase 14/Cyclin-Y (Homo sapiens) (UniProt O94921+Q8ND76); experiment: Inhibition of CDK14/Cyclin Y (unknown origin) at 1 uM; type: protein-complex assay; procedure, shortened: as §4
[13] = molecular target: CDK3/Cyclin E (Homo sapiens) (UniProt P24864+Q00526); experiment: Inhibition of CDK3/cyclin-E (unknown origin) at 1 uM; type: protein-complex assay; procedure, shortened: as §4
[14] = molecular target: Cyclin-dependent kinase 4/cyclin D1 (Homo sapiens) (UniProt P11802+P24385); experiment: Inhibition of CDK4/cyclin-D1 (unknown origin) at 1 uM; type: protein-complex assay; procedure, shortened: as §4
[15] = molecular target: CDK18/Cyclin Y (Homo sapiens) (UniProt Q07002+Q8ND76); experiment: Inhibition of CDK18/Cyclin Y (unknown origin) at 1 uM; type: protein-complex assay; procedure, shortened: as §4
MCF7 = experiment: Growth inhibition human MCF7 cells after 72 hrs by resazurin or MTT assay; type: functional; procedure, shortened: as §3
[16] = molecular target: T1, Protein kinase C theta type; experiment: Inhibition of human full length PKCtheta using histone H1 as substrate incubated for 40 mins in presence of [gamma-33P]-ATP by scintillation counting method
Procedure, shortened: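 IC50 measured in a contracted radiometric kinase assay with ATP at the experimentally determined Km(ATP) of each kinase. Apparent Ki was derived by Cheng-Prusoff: Ki = IC50/(1+[ATP]/Km(ATP)).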
Target sequence in this assay (Q04759 whole entry): as the sequence (Q04759 whole entry, looked up) above

[17] = molecular target: T2, Cyclin-dependent kinase 5/CDK5 activator 1 (Homo sapiens); experiment: Inhibition of CDK5/p25 (unknown origin) at 1 uM; type: protein-complex assay; procedure, shortened: as §4
[18] = molecular target: CDK6/cyclin D3 (Homo sapiens) (UniProt P30281+Q00534); experiment: Inhibition of CDK6/cyclin-D3 (unknown origin) at 1 uM; type: protein-complex assay; procedure, shortened: as §4
[19] = test system: Glycogen synthase kinase-3 alpha (Homo sapiens), P49840 [UNDEFINED MUTATION]; experiment: Inhibition of human GSKalpha S449A mutant (2 to 3nd residues) at 1 uM using YRRAAVPPSPSLSRHSSPHQS(p) EDEEE as substrate incubated for 40 mins in presence of [gamma-33P]-ATP by scintillation counting method relative to control; procedure, shortened: as §2
[20] = test system: Glycogen synthase kinase-3 beta (Homo sapiens), P49841 [UNDEFINED MUTATION]; experiment: Inhibition of human GSKbeta H350L mutant (2 to 3nd residues) at 1 uM using YRRAAVPPSPSLSRHSSPHQS(p) EDEEE as substrate incubated for 40 mins in presence of [gamma-33P]-ATP by scintillation counting method relative to control; procedure, shortened: as §2
[21] = molecular target: CDK2/Cyclin A2 (Homo sapiens) (UniProt P24941+P20248); experiment: Inhibition of CDK2/cyclin-A (unknown origin) at 1 uM; type: protein-complex assay; procedure, shortened: as §4
HCT-116 = experiment: Growth inhibition human HCT-116 cells after 72 hrs by resazurin or MTT assay; type: functional; procedure, shortened: as §3
HT-29 = experiment: Growth inhibition human HT-29 cells after 72 hrs by resazurin or MTT assay; type: functional; procedure, shortened: as §3

T2 sequence (Q00535 whole entry): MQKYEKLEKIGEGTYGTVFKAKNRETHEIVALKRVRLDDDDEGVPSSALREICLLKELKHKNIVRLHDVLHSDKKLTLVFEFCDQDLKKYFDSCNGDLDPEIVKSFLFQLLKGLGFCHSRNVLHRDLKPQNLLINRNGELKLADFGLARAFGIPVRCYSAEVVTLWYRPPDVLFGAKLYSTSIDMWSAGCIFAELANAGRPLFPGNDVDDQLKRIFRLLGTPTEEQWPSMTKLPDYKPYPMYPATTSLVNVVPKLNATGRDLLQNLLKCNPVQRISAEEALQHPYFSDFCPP
T2 sequence (Q15078 99-307 partner limits assumed): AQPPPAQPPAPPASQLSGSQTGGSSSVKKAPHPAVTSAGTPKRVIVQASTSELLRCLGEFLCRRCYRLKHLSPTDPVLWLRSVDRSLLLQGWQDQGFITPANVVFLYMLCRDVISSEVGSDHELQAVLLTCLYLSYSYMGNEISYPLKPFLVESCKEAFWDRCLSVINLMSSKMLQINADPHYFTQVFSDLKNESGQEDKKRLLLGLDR
Cyclin-dependent kinase 1/cyclin B1 (Homo sapiens), sequence (P06493 whole entry, looked up): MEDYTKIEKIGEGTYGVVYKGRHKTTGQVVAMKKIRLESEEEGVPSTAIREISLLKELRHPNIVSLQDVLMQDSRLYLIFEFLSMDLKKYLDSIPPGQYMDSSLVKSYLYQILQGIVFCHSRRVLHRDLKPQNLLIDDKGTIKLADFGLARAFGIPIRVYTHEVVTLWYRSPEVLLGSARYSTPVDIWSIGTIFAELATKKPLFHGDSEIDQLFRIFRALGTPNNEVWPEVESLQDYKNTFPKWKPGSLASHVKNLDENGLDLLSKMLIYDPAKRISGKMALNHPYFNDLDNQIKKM
Cyclin-dependent kinase 1/cyclin B1 (Homo sapiens), sequence (P14635 whole entry, looked up): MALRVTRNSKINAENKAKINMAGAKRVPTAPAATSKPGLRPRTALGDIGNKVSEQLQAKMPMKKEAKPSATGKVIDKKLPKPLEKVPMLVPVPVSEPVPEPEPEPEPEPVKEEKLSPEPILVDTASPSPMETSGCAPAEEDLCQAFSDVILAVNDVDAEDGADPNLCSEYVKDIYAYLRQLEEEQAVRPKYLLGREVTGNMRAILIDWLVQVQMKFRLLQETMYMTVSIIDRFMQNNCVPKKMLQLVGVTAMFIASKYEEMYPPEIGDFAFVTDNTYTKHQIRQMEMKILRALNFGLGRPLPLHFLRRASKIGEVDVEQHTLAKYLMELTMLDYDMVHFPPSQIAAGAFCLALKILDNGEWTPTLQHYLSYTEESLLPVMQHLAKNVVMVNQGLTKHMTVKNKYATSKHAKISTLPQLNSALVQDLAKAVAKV
CDK8/Cyclin C, sequence (P49336 whole entry): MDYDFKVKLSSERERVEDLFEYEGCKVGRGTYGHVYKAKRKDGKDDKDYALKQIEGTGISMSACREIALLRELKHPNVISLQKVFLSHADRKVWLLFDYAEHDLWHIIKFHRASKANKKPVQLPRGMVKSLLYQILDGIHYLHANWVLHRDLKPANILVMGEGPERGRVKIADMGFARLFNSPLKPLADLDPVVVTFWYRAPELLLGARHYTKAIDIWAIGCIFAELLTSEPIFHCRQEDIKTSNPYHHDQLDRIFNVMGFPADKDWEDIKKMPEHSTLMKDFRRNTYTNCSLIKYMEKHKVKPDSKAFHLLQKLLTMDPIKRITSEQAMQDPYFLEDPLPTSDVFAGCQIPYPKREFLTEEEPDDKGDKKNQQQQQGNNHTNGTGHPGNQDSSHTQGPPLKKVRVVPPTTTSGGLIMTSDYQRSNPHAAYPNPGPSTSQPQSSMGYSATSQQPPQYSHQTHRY
CDK8/Cyclin C, sequence (P24863 whole entry, further chain): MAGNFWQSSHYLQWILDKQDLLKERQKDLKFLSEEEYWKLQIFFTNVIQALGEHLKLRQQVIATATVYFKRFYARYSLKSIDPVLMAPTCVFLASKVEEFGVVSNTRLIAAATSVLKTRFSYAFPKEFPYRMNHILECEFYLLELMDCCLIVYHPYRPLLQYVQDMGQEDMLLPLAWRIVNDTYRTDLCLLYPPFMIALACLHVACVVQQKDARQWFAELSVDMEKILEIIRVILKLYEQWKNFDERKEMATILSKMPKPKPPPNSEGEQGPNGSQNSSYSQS
CDK3/Cyclin E (Homo sapiens), sequence (P24864 whole entry, looked up): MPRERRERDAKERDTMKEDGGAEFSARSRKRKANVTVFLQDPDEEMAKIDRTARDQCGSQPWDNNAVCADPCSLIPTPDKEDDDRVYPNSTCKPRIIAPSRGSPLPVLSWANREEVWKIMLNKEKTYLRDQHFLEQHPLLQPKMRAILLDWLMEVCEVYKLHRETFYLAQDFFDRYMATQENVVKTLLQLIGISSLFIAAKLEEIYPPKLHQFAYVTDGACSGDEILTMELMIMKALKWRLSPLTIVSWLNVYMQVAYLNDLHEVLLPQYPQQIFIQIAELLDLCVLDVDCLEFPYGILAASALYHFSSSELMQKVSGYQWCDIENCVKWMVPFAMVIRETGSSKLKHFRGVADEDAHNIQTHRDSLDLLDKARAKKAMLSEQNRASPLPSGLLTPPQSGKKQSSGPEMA
CDK3/Cyclin E (Homo sapiens), sequence (Q00526 whole entry, looked up): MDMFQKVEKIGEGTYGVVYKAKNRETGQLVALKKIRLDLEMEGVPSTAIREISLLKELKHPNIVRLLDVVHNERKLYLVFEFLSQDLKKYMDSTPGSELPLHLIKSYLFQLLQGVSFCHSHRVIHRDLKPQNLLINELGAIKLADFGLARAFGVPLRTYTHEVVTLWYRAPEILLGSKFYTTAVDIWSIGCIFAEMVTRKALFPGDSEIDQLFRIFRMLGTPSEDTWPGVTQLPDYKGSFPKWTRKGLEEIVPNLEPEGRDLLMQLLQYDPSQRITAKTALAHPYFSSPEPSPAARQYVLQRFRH
Glycogen synthase kinase-3 beta (Homo sapiens), P49841 [UNDEFINED MUTATION], sequence (P49841 whole entry, looked up, stated change not applied): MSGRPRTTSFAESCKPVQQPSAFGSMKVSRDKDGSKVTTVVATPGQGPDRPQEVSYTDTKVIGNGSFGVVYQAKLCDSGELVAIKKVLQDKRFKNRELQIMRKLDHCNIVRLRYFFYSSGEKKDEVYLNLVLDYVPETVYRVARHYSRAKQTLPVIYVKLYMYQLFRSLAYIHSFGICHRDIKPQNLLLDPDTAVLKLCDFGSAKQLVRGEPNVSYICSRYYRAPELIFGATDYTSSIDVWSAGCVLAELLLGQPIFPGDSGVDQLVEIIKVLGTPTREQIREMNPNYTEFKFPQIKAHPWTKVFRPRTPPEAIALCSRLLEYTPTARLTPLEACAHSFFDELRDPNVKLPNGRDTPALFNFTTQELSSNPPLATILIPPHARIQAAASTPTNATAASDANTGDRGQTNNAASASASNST
Glycogen synthase kinase-3 beta, sequence (P49841 whole entry): as the sequence (P49841 whole entry, looked up, stated change not applied) above
Glycogen synthase kinase-3 alpha (Homo sapiens), P49840 [UNDEFINED MUTATION], sequence (P49840 whole entry, looked up, stated change not applied): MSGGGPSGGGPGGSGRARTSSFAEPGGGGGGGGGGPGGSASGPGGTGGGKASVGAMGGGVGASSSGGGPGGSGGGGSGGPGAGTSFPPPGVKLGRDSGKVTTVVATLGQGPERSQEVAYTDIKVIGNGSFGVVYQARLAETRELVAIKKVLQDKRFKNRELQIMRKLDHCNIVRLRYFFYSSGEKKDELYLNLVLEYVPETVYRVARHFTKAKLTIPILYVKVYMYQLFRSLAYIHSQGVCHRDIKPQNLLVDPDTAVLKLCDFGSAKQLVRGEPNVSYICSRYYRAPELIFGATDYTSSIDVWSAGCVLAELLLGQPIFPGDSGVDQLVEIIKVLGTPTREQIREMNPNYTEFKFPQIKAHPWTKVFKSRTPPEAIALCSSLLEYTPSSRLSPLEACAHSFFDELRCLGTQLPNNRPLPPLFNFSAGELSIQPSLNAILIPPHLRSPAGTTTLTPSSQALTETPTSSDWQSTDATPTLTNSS
Glycogen synthase kinase-3 alpha, sequence (P49840 whole entry): as the sequence (P49840 whole entry, looked up, stated change not applied) above

`O=C1NCCC12CCN(c1c(Cl)cncc1-c1cc3ccccc3s1)CC2` gave a Ki [1] of 0.018 µM, an inhibition [2] greater than 50% and a GI50 (MDA-MB-453) of 17.4 µM. For the same compound, the GI50 (A2780) was 17.6 µM, the GI50 (MOLM-13) was 5.81 µM and the IC50 [3] was 16.6 µM. The Ki [4] was 0.043 µM, the inhibition [5] was “inactive” and the GI50 (COLO 205) was greater than 50 µM. For the same compound, the GI50 (MDA-MB-231) was 34.2 µM, the GI50 at 72 h [6] was 35 µM and the inhibition [7] was “inactive”. The inhibition [8] was “inactive”, the GI50 (MV4-11) was 0.58 µM and the inhibition [9] was “inactive”. For the same compound, the GI50 (U-937) was 2.69 µM, the GI50 (PANC-1) was greater than 50 µM and the inhibition [10] was “inactive”. The GI50 (T47D) was 17.9 µM, the inhibition [11] was “inactive” and the Ki (CDK8/Cyclin C) was 0.014 µM. The inhibition [12] was “inactive”, the inhibition [13] was “inactive” and the inhibition [14] was “inactive”. For the same compound, the inhibition [15] was “inactive”, the GI50 (MCF7) was greater than 50 µM and the Ki [16] was 0.134 µM. The inhibition [17] was “inactive”, the inhibition [18] was “inactive” and the inhibition [19] was greater than 50%. The inhibition [20] was greater than 50%, the inhibition [21] was “inactive” and the GI50 (HCT-116) was 42.7 µM. For the same compound, the GI50 (HT-29) was 29.3 µM.
